# Screening results deposited in PubChem BioAssay by The Scripps Research Institute Molecular Screening Center.
# PAFAH2 inh = inhibitors of human PAFAH2 | Q99487 | inhibition, % at 3.39 µM | hit rate 0.99% among 340,000 | recombinant PAFAH2, FP-rhodamine activity probe, fluorescence polarization | AID 492956;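 active = inhibition above the mean over all tested compounds plus 3 SD, cut at about 30% in these data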;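 also: inhibitors block probe labeling of enzyme so polarization drops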
# pPAFAH inh = inhibitors of human plasma PAF acetylhydrolase (pPAFAH). recombinant pPAFAH, FP-rhodamine probe fluorescence polarization. Q13093. inhibition, % at 3.39 µM. AID 463082. hit rate 1.5% among 330,000;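 active = inhibition above the mean inhibition across the screen plus 3 SD, cut at about 25% in these data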;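 also: inhibitors block binding of the rhodamine activity-based probe so polarization drops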
# Target sequence (Q13093 whole entry, looked up): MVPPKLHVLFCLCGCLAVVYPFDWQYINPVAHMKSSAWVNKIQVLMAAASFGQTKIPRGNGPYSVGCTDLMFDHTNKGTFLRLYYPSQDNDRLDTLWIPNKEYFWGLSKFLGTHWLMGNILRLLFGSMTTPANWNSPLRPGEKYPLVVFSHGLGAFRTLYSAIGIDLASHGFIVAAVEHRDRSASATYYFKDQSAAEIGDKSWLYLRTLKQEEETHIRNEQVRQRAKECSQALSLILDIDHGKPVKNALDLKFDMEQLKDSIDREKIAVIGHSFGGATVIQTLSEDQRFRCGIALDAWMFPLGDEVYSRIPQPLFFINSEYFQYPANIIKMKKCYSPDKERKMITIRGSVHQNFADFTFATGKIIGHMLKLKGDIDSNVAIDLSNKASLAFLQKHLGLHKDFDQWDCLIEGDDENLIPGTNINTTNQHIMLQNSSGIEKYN
# PAFAH1B3 inh = inhibitors of human PAFAH1B3. Q15102. recombinant PAFAH1B3, FP-rhodamine probe, fluorescence polarization. inhibition, % at 3.39 µM. hit rate 0.28% among 340,000;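 active = inhibition above the screen-wide average of all tested compounds plus 3 SD, cut at about 25% in these data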
# RBBP9 inh = inhibitors of human serine hydrolase RBBP9; O75884; recombinant RBBP9, FP-Rh probe fluorescence polarization; inhibition, % at 7.94 µM; hit rate 0.2% among 220,000;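 active = inhibition above the campaign mean of all tested compounds plus 3 SD, cut at about 14% in these data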
# Target sequence (O75884 whole entry, looked up): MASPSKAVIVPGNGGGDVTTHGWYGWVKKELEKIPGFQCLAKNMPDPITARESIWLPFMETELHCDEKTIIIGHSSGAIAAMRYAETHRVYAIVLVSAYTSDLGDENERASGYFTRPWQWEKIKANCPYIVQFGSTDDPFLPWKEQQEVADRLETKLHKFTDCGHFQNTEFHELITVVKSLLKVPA
#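 Test system – recombinant human RBBP9 · Input – RBBP9 2.5 µM in dispensing solution, pre-mixing · Medium – Tris buffer pH 8.0, NaCl, Pluronic · Schedule – preincubation 30 min plus labeling 45 min at 25 °C · Measured by – fluorescence polarization · Measure – % inhibition · Controls – DMSO and no-protein wells · Replicates – one well per compound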
# PAFAH1B2 inh = blocks human PAF acetylhydrolase 1b catalytic subunit 2 | P68402 | recombinant PAFAH1B2, FP-rhodamine activity probe, fluorescence polarization | inhibition, % at 3.39 µM | hit rate 1.2% among 340,000;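 active = inhibition above the mean of all tested compounds plus 3 SD, cut at about 24% in these data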
# pPAFAH FP conf = pPAFAH (human) inhibition, confirmed; shares compounds with pPAFAH inh; hit rate 72% among 2,300; inhibition, % at 3.39 µM; recombinant pPAFAH, FP-Rh probe fluorescence polarization;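 active = mean inhibition of the triplicate above the hit cutoff set for the earlier primary screen, cut at about 25% in these data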
# Numbers stand for hits; . = inactive; / = not tested or not shown. An excerpt weighted towards active compounds, which were near 2.7% of everything screened.
SMILES,PAFAH2 inh,pPAFAH inh,PAFAH1B3 inh,RBBP9 inh,PAFAH1B2 inh,pPAFAH FP conf
COc1ccc(Cc2nnc(NC(=O)Cc3cccs3)s2)cc1OC,.,36,.,.,.,.
O=C1C(Nc2ccccc2)=C/C(=N/S(=O)(=O)c2cccs2)c2ccccc21,49,62,62,.,38,60
COC(=O)c1ccccc1NC1=C/C(=N\S(=O)(=O)c2ccc(C(=O)O)cc2)c2ccccc2C1=O,72,37,71,/,53,39
CC(=O)Cc1nsc(NC(=O)c2ccc(COc3ccccc3Cl)o2)n1,.,.,.,/,.,/
O=C(Nc1ccc(Cl)cn1)C1CC1,.,.,.,.,.,/
COC(=O)c1ccc(NC(=O)NC2CCCCC2)cc1,.,.,.,.,.,/
Cc1cc(-c2nnc(SCC(=O)Nc3nc(-c4ccc(Cl)cc4)cs3)o2)no1,.,42,.,.,.,.
COC(=O)CNC(=O)C1Nc2ccc(OC(F)(F)F)cc2C2C=CCC12 (stereo not given),.,.,.,/,.,/
COc1ccc(NS(=O)(=O)c2ccc3c(c2)[C@H]2C=CC[C@H]2[C@@H](c2ccc(C(=O)O)cc2)N3)cc1,68,74,46,/,31,66
O=[N+]([O-])c1cc(S(=O)(=O)N2CCCC2)ccc1O,.,.,.,.,.,/
COc1cccc(/C=C/C(=O)OCC(=O)NC(=O)NC2CCCC2)c1,.,.,.,/,.,/
CN(/C=C/C(=C\C=[N+](C)c1ccccc1)OCCCS(=O)(=O)[O-])c1ccccc1,.,.,.,.,.,/
Cc1ccc2c(c1)N(CC(=O)N1CCCCCC1)C(=O)C(C)O2 (stereo not given),.,.,.,/,.,/
COC(=O)c1cc(O)cc(OC)c1Oc1cc(C)cc(O)c1C(=O)O,.,35,.,/,.,.
Cn1c(=O)c2c(nc(NCc3ccccc3)n2C)n(C)c1=O,.,.,.,.,.,/
CCN(CC)S(=O)(=O)c1ccc(N2CCOCC2)c(NC(=O)COc2ccccc2)c1,.,.,.,.,.,/
Cc1cc(NC(=O)c2ccc(NC(=O)C(C)C)cc2)no1,.,41,.,.,.,.
CCOC(=O)C1=C(C)N(C[C@@H]2CC[C@@H](Cc3ccc(-c4ccccc4)cc3)O2)C(=O)NC1c1ccc(SCc2ccco2)c([N+](=O)[O-])c1 (stereo not given in full),.,56.1,.,/,.,24.9
CCOC(=O)N1CCN(S(=O)(=O)c2ccc(C(=O)NNc3nc4ccc(Cl)cc4s3)cc2)CC1,.,38,.,.,.,39
O=C(CC1Nc2cccc3cccc(c23)NC1=O)Nc1ccc(F)cc1 (stereo not given),.,60,.,.,.,.
COc1cc(Cl)c(C)cc1NC(=O)CSc1sc2c(O)cc(=O)[nH]c2c1C#N,.,40,.,/,.,31
Cc1cnc(C(=O)OCC(=O)c2ccc(Br)s2)cn1,.,.,.,/,.,/
COc1ccccc1NC(=O)CSc1nc(O)cc(=O)n1-c1ccccc1OC,.,42.6,.,.,.,.
O=C(O)c1ccc(N=Nc2c(O)ccc3ncccc23)cc1,.,39,33,/,.,56
CCOC(=O)c1cc(C#N)c(SCC(=O)OC)[nH]c1=O,.,35,.,.,.,.
SMILES,PAFAH2 inh,pPAFAH inh,PAFAH1B3 inh,RBBP9 inh,PAFAH1B2 inh,pPAFAH FP conf
CCOC(=O)c1cc(CC)sc1/N=C/c1c(O)ccc2ccccc12,.,.,.,.,.,/
CCOC(=O)c1c(NC(=O)/C=C/C(=O)O)sc(C)c1-c1ccc(C)c(C)c1,.,54.0,.,.,.,63.4
Cc1ccc(NC(=O)c2cc(C)n(-c3cccc(C)c3)c2C)cc1,.,71.3,.,.,.,76.7
Cc1ccc(-c2cc(C(=O)Nc3ccc(S(=O)(=O)Nc4nccs4)cc3)c3ccccc3n2)c(C)c1,.,.,.,.,.,/
CCN(CC)S(=O)(=O)c1cc(C(=O)OCC(=O)Nc2cccc(C)c2C)ccc1F,.,.,.,.,.,/
O=C(Nc1ncc(Cc2cccc(C(F)(F)F)c2)s1)C1CCCO1 (stereo not given),.,.,.,.,.,/
O=C1c2ccccc2[C@@H]2C[C@@H](O)[C@H](Nc3cccc(Cl)n3)CCN12,69.0,35.5,.,/,.,.
CCn1c(SCc2nc3sc(C(=O)O)c(C)c3c(=O)[nH]2)nc2ccccc21,.,48.2,43.4,.,.,47.2
COc1ccc2nc(NC(=O)CSc3nnc(N)s3)sc2c1,.,.,.,.,.,/
N#CCCn1cc(/C=N/NC(=O)c2ccncc2)c(-c2ccc(F)cc2)n1,.,.,.,.,.,/
CCc1ccc(NC(=O)C(C)OC(=O)c2cc(=O)[nH]c3ccc(S(=O)(=O)Nc4ccc(F)cc4)cc23)cc1 (stereo not given),.,73,.,.,.,56
Cc1ccc(S(=O)(=O)Nc2ccc(Cl)cc2)cc1NC(=O)Cn1cnc2c1c(=O)n(C)c(=O)n2C,.,.,.,.,.,/
COc1cc2c(cc1OC)CN(C(=O)C1CCCN(C(=O)c3ccc(Cl)cc3)C1)CC2 (stereo not given),.,.,.,/,.,/
COc1cccc(-c2nnc3sc(-c4ccccc4)nn23)c1,.,.,.,.,.,/
N#Cc1c(SCC(=O)Nc2nncs2)sc2c(O)cc(=O)[nH]c12,37,49,36,/,.,.
O=C(C[C@H]1C/C=C\CC[C@H](Cc2ccc(F)cc2)C(=O)O[C@H](c2ccccc2)CNC1=O)N[C@H](CO)Cc1ccccc1,.,55,.,/,.,.
COc1cc(CCc2ccccc2)c(C(=O)O)c(O)c1CC=C(C)C,.,/,.,/,.,/
COc1cc(NC(=O)c2ccccc2)c(OC)cc1NC(=O)Cc1cccs1,/,46,/,.,/,.
O=S(=O)(Nc1ccc2c(c1)nc1n2CCN(Cc2ccccc2)C1)c1ccc(Cl)cc1,.,38.4,.,.,32.8,.
CCOC(=O)N1CCC(NC(=O)CC2C(=O)NCCN2Cc2ccccc2F)CC1 (stereo not given),.,49,.,/,.,.
Cc1cccc(N2CCN(C(=O)c3cn4ccccc4n3)CC2C)c1 (stereo not given),.,.,.,.,.,/
CCc1ccccc1OCC(=O)Nc1cc(S(=O)(=O)N(CC)CC)ccc1N1CCOCC1,.,49,.,/,.,.
N#Cc1c(-c2ccccc2)nc(SCC(=O)NC2CCCCC2)[nH]c1=O,.,.,.,.,.,/
CCN(CC)CCCNC(=S)N1CCN(c2nc3ccccc3n2CC)CC1,.,/,.,/,.,/
O=C(CSc1n[nH]c(-c2ccccc2)n1)c1ccc(O)c(O)c1,.,42,.,.,.,68
O=C(O)c1cc(-c2ccc(/C=C3\NC(=O)N(c4ccc(Cl)cc4)C3=O)o2)ccc1Cl,.,37,.,.,.,.
